Bioassay records as filed in PubChem BioAssay.
M5 PAM – positive allosteric modulators of human muscarinic M5 receptor. P08912. CHO-K1 hM5, Fluo-8 calcium, ACh EC20 PAM; 0% = ACh EC20, 100% = ACh EC100. activation, % at 3 µM. 360,000 compounds, 0.3% hits. AID 624038;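 active means activation above the run cutoff, the mean activation of all test compounds plus 3 SD, cut at about 18% in these data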
Target sequence (P08912 whole entry, looked up): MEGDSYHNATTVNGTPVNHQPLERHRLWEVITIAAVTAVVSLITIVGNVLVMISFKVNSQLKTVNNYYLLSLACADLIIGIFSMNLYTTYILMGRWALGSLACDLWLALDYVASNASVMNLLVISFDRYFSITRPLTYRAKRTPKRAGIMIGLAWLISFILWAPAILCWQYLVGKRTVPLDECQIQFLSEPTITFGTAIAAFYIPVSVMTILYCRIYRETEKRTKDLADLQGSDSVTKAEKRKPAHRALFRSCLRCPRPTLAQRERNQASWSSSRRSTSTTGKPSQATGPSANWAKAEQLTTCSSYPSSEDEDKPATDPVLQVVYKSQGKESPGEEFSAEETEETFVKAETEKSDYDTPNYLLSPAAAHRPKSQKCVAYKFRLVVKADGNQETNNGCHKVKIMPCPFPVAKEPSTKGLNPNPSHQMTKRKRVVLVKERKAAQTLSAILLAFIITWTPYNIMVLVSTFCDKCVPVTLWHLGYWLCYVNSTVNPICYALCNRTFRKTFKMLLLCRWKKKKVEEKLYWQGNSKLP
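Assay system – human M5 receptor in CHO-K1 cells · Read-out – % activation, ACh-normalized · Technique – Fluo-8 calcium fluorescence · Dosing – single-point, 3 µM nominal · Incubation – Fluo-8 loading 80 min at 37 °C plus 30 min room temperature · Repeats – singlicate, one well per test compound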
CHRM5 agonist – agonists of human muscarinic M5 receptor (CHRM5) | P08912 | CHO-K1 hM5 cells, Fluo-8 calcium fluorescence; 0% DMSO wells, 100% maximal acetylcholine response | activation, % at 3 µM | 360,000 compounds, 0.19% hits | AID 624037;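 active means activation above the run's mean over test compounds plus 3 SD, cut at about 23% in these data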;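 further: signal is peak over basal fluorescence ratio across the kinetic read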
CHRM4 agonist – CHRM4 agonism in calcium assay. P08173. CHO-K1 hM4/Gqi5, Fluo-8 calcium fluorescence; vehicle 0%, full acetylcholine response 100%. 360,000 compounds, 0.14% hits. activation, % at 3 µM;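 active means activation above the run mean over all test wells plus 3 SD, cut at about 32% in these data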;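 further: peak over basal fluorescence ratio per well then scaled between controls; 0% = DMSO wells and 100% = acetylcholine at EC100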
CHRM5 antagonist – antagonists of human muscarinic M5 receptor (CHRM5); 360,000 compounds, 0.59% hits; P08912; AID 624040; inhibition, % at 3 µM; CHO-hM5 cells, Fluo-8 calcium fluorescence, ACh EC80;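 active means inhibition above a per-plate cutoff, the mean of that plate's test compounds plus 3 SD, cut at about 27% in these data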;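 further: 0% = acetylcholine EC80 with DMSO and 100% = DMSO without agonist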
M4 antag – blocks acetylcholine activation of human M4 receptor. P08173. CHO-hM4 cells, ACh EC80, Fluo-8 calcium fluorescence. inhibition, % at 3 µM. 360,000 compounds, 0.73% hits;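 active means inhibition above its plate's cutoff, the mean inhibition of sample wells plus 3 SD, cut at about 27% in these data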;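 further: 0% = acetylcholine EC80 with DMSO and 100% = DMSO without agonist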
M4 PAM – positive allosteric modulators of human muscarinic M4 receptor | CHO-K1 hM4/Gqi5, Fluo-8 calcium fluorescence, ACh EC20; 0% = ACh EC20, 100% = maximal ACh | P08173 | AID 624126 | 360,000 compounds, 0.4% hits | activation, % at 3 µM;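 active means activation above its plate's cutoff, the mean activation of sample wells plus 3 SD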
* = called active by the depositor. Rows were chosen to be rich in hits. Some 1.8% of all compounds tested hit in one or more screens of this group.

SMILES | M5 PAM | CHRM5 agonist | CHRM4 agonist | CHRM5 antagonist | M4 antag | M4 PAM
CCC1CCCCN1CCCNC(=O)c1cn(CC)c2ccc(S(=O)(=O)N3CCc4ccccc4C3)cc2c1=O (stereo not given) | 0.3 | -14.8 | -0.6 | 5.4 | 31.3* | -22.5
CC1(C)CC(=O)C2=C(C1)NCN(Cc1ccccc1)C2 | 12.9 | 5.8 | 1.1 | -10.6 | -4.0 | 34.4*
O=C(CN1CCN(c2ccccc2)CC1)Nc1ccncc1 | 0.8 | 2.8 | 3.3 | 5.4 | -9.8 | -3.5
COc1ccc(NC(=O)c2cccc(OC(F)F)c2)cc1Cl | -7.1 | 1.1 | 7.7 | -9.5 | 0.5 | -3.7
COc1ccccc1C(CNC(=O)c1cccc(S(=O)(=O)Nc2ccc(F)cc2)c1)N1CCCC1 (stereo not given) | -46.3 | -11.8 | 3.2 | 46.9* | 35.8* | -15.5
CC(=O)CC(=O)Nc1ccn(-c2ccccc2)n1 | 19.5* | -0.5 | 1.2 | 6.3 | -0.8 | 0.0
CCCCSc1ncc(C(=O)OCC)c(N)n1 | 0.4 | -6.3 | -0.6 | -3.1 | 1.3 | -5.3
CC(=O)Oc1ccc(C(=O)c2ccccc2)c(OC(C)=O)c1 | 1.3 | -3.2 | 0.0 | 1.1 | 7.2 | -2.9
Cc1ccc(NC(=S)NC2CCSc3ccccc32)cc1C (stereo not given) | -18.8 | -4.8 | 5.5 | 28.2* | 51.9* | -18.5
O=C(Nc1ccc(F)c(Cl)c1)C1CCCN(C2=NS(=O)(=O)c3ccccc32)C1 (stereo not given) | 13.2 | 0.4 | 1.6 | -9.9 | -10.2 | 24.0*
O=C(N/N=C/c1cn(-c2cccs2)nc1-c1ccccc1)c1ccccc1O | -16.9 | 2.1 | 12.4 | 28.2* | 14.7 | -14.3
Cc1ccc(C(O)c2ncc(-c3ccc(C(F)(F)F)cc3)[nH]2)cc1F (stereo not given) | -4.7 | 0.3 | 3.4 | 6.7 | 7.1 | -0.5
O=[N+]([O-])c1ccc2c(c1)C(O)n1ncnc1S2 (stereo not given) | 4.9 | -2.2 | 0.8 | -1.4 | 1.6 | 7.1
O=C(Nc1csc([N+](=O)[O-])c1)Nc1ccccc1Cl | -35.4 | -0.5 | 25.4 | 45.1* | 28.6* | -27.1
COc1cc2c(cc1OC)CN(C(=O)c1ccc(S(=O)(=O)N3CCCCC3)cc1)CC2 | -2.5 | -4.1 | 1.9 | 4.2 | -9.0 | 10.7
COc1ccc(NC(=O)CSc2nncn2N)c(OC)c1 | 4.9 | 3.7 | 0.0 | -1.1 | -1.6 | -6.8
Cn1ccnc1SCC(=O)NC1CCCCC1 | -2.6 | 0.1 | 0.3 | 0.9 | 3.3 | 12.9
CC1(C(=O)NCc2cccs2)Cc2c(-c3ccc(C(N)=O)cc3)ccnc2O1 (stereo not given) | 6.2 | 3.4 | 1.2 | -6.1 | -14.5 | 8.1
O=C(NCCN1C(=O)S/C(=C\c2ccccc2F)C1=O)C1=COCCO1 | -10.7 | 1.6 | 21.0 | -8.2 | -2.8 | -15.0
COc1ccccc1N1C(=O)C2C(C(=O)c3ccccc3)=NN(c3ccc(Br)cc3)C2C1=O (stereo not given) | 9.1 | 0.7 | 19.7 | -0.7 | 37.5* | -7.0
Cc1ccc(C(=O)NCCCN2CCOCC2)c(C)c1 | 6.8 | 1.2 | 1.2 | 7.3 | -8.5 | 8.6
COc1ccc2c(c1)OC[C@H]1[C@H]2N2C(=O)c3cc(F)ccc3NC(=O)[C@@]2(C)[C@H]1c1ccccc1 | -27.5 | -6.1 | 3.7 | 12.2 | 56.7* | -14.7
CCc1ccc(CN2CCC(Oc3ccc(C(=O)N4CCCC4)cc3)CC2)cc1 | -8.6 | -9.0 | 0.8 | 15.1 | 36.4* | -15.6
CC(C)(C)C(=O)Nc1ccc2c(c1)OCCOCCOc1cc(NC(=O)C(C)(C)C)ccc1OCCOCCO2 | -0.1 | 2.1 | 1.2 | -17.7 | 0.9 | -6.8
O=C(CCNC(=O)c1ccc(Cl)cc1)Nc1ccccc1N1CCCC1 | -4.3 | -0.7 | 2.7 | 8.3 | 11.2 | -5.7
SMILES | M5 PAM | CHRM5 agonist | CHRM4 agonist | CHRM5 antagonist | M4 antag | M4 PAM
O=C(C[n+]1cc(-c2ccc(F)cc2)n2c1CCC2)N1c2ccccc2Sc2ccccc21 | -18.8 | -8.0 | 1.0 | 97.1* | 80.7* | -16.9
CC(C)N(Cc1nccn1C)C(=O)c1cc(COc2ccc(F)cc2Cl)on1 | -8.7 | -5.1 | 4.0 | 30.8* | 0.2 | -7.3
CN1CCN(c2ccncc2S(=O)(=O)N2CCCCC2)CC1 | -20.4 | -6.3 | 1.4 | -0.5 | -0.6 | -2.7
O=C(CNC(=O)c1ccco1)OCc1cccc(Cl)c1 | 3.5 | -2.9 | 0.7 | -1.8 | 0.2 | -0.1
CCN1C(=O)[C@H]2[C@@H](c3ccc(-c4cc(C(C)=O)cs4)cc3)N3CCCC[C@@]3(C(=O)OC)[C@H]2C1=O | 4.6 | 4.6 | 2.0 | 3.5 | 2.0 | 17.3
CCOc1ccccc1NC(=O)C1CCCN(S(=O)(=O)c2ccc3c(c2)C(C)(C)C(=O)N3C)C1 (stereo not given) | -6.6 | 0.9 | 5.7 | 2.0 | -9.9 | -3.4
Cc1ccc(C(c2sc3nc(C)nn3c2O)N2CCN(CCO)CC2)cc1 (stereo not given) | 3.9 | 1.6 | -0.5 | -2.2 | 4.3 | 7.4
CCNc1nc(NC(C)(C)C)nc(N(C#N)CC)n1 | 2.7 | 6.2 | -0.4 | -1.8 | 61.1* | -32.5
COc1ccc(/C=C/CN2CCCC(CCC(=O)NCc3ccc(F)c(F)c3)C2)cc1 (stereo not given) | -11.9 | -9.8 | 1.7 | 7.2 | 71.2* | -22.1
CC1=NN(c2ccccc2)C(c2ccco2)C1 (stereo not given) | -5.2 | -2.6 | 0.4 | 3.5 | 1.4 | 10.5
CCN(CC)CCCCN1c2ccccc2Sc2ccccc21 | -22.5 | -4.5 | 9.9 | 88.5* | 73.1* | -17.3
CCc1ccc(OCC(=O)Nc2ccc(-c3cc4ccccc4oc3=O)c(OC)c2)cc1 | -14.5 | 1.7 | 6.2 | 30.6* | 14.9 | -19.7
COc1ccc(CC2S/C(=N/N=C/c3ccccc3O)NC2=O)cc1 (stereo not given) | 2.6 | -0.1 | 0.1 | 9.2 | 1.2 | 6.6
Cc1ccc(Cn2c(N/N=C/c3ccncc3)nc3c2c(=O)n(C)c(=O)n3C)cc1 | 1.0 | -5.1 | 2.5 | -0.3 | -6.4 | -1.3
CC(C)n1c(=O)c2ccccc2n1S(C)(=O)=O | -9.7 | 0.8 | 1.4 | 1.1 | -21.8 | 14.4
CC1CCN(S(=O)(=O)c2cccc(C(=O)Oc3ccc([N+](=O)[O-])cc3)c2)CC1 | 4.7 | 4.2 | 2.5 | 2.6 | -11.4 | 30.4*
CN(C)CCCOC(=O)N1c2ccccc2C=Cc2ccccc21 | -17.4 | -5.8 | 9.3 | 80.8* | 66.6* | -16.6
CCC[C@@H](CN1CCC[C@H]1CN1C(N)=NC[C@@H]1Cc1ccccc1)N1C[C@@H]([C@H](C)CC)N(CCCC2CCCC2)C1=N | -39.6 | -11.2 | 8.1 | 13.0 | 41.5* | -15.8
O=C(c1ccc(N2CCCCC2)c([N+](=O)[O-])c1)N1CCN(S(=O)(=O)c2ccccc2)CC1 | -5.8 | -2.3 | 8.7 | 3.8 | -0.8 | -10.9
CN(C(=O)c1ccc(NC(=O)Cc2ccc(NC(=O)C3CCN(C(=O)C4CC4)CC3)cc2)cc1)C1CCCC1 | -4.5 | -0.8 | 0.1 | -0.6 | -21.0 | 20.3*
